Test results taken from ChEMBL document CHEMBL1152266, “Synthesis of 3,6-diazabicyclo[3.1.1]heptanes as novel ligands for neuronal nicotinic acetylcholine receptors” (Bioorg Med Chem Lett, 2008).

Assays:
[1] = organism: Rattus norvegicus; assay: Selectivity ratio of Ki for rat alpha7 nAChR to Ki for rat alpha4beta2 nAChR
[2] = target: Neuronal acetylcholine receptor; alpha4/beta2 (Rattus norvegicus, UniProt P09483+P12390); assay: Displacement of [3H]epibatidine form alpha4beta2 nAChR in rat cortex
Sequence of Neuronal acetylcholine receptor; alpha4/beta2 (P09483 whole entry): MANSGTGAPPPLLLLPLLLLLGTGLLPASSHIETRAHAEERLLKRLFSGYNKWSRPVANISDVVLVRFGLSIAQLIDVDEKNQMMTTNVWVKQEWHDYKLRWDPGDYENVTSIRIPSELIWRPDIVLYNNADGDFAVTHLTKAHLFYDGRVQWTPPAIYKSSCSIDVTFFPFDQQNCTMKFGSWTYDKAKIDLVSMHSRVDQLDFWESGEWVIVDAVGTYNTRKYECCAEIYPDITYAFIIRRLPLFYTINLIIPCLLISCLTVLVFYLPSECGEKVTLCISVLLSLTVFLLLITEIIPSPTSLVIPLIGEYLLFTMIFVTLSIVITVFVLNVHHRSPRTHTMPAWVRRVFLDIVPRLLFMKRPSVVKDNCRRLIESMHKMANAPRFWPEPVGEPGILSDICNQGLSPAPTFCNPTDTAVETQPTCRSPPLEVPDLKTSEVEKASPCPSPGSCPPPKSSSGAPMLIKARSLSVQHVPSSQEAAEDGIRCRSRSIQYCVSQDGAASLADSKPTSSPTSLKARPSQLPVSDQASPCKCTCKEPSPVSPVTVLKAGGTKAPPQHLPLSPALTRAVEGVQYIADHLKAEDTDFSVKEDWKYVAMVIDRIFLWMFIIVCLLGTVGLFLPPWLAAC
Sequence of Neuronal acetylcholine receptor; alpha4/beta2 (P12390 whole entry): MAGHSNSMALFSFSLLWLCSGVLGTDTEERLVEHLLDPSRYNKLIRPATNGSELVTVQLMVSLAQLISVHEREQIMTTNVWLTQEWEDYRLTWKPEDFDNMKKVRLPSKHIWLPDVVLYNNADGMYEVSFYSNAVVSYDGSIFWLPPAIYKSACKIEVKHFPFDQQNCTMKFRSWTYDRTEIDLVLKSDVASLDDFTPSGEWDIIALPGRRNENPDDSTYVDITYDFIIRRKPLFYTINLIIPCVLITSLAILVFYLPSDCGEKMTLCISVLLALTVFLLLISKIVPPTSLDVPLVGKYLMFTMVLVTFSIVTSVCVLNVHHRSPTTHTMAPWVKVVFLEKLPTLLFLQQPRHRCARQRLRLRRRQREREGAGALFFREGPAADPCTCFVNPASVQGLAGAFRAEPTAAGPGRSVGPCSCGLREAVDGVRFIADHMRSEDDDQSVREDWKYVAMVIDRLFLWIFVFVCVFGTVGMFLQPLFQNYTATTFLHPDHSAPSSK
Method in brief: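 Radioligand binding in rat cortex tissue using [³H]-epibatidine to label α4β2 sites. Ki reported as the mean (% coefficient of variation) of three independent determinations.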

[3] = target: Neuronal acetylcholine receptor subunit alpha-7 (Rattus norvegicus, UniProt Q05941); assay: Displacement of [3H]alpha-bungarotoxin form alpha7 nAChR in rat cortex
Sequence of Neuronal acetylcholine receptor subunit alpha-7 (Q05941 whole entry): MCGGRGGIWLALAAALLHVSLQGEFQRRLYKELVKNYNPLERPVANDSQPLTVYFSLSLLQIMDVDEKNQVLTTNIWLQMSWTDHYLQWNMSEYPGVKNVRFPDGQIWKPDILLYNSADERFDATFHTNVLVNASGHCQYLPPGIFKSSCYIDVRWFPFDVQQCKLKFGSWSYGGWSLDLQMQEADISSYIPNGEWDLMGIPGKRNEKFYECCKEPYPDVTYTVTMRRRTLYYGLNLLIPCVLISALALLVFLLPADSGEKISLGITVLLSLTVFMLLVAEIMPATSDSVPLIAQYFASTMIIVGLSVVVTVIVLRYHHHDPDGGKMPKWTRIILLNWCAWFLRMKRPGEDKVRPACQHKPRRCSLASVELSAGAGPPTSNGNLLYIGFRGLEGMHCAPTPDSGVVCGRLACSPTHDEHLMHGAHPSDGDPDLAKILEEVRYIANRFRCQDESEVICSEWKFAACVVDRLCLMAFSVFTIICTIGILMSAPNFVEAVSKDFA

`O=[N+]([O-])c1ccc(N2CC3CC(C2)N3)cc1` showed a Ratio Ki [1] of 23300, a Ki [2] of 1.2 nM and a Ki [3] of 28000 nM.

`Brc1ccc(N2CC3CC(C2)N3)cn1` gave a Ratio Ki [1] of 1300, a Ki [2] of 0.039 nM and a Ki [3] of 50.5 nM.

In the case of `Clc1ccc(N2CC3CC(C2)N3)nn1`, the Ratio Ki [1] is reported as 149, the Ki [2] is reported as 0.168 nM and the Ki [3] is reported as 25 nM.

`c1cncc(N2CC3CC(C2)N3)c1` was tested, and the Ratio Ki [1] was 24.3, the Ki [2] was 0.056 nM and the Ki [3] was 1.36 nM.

`Clc1ccc(N2CC3CC(C2)N3)cn1` showed a Ratio Ki [1] of 178, a Ki [2] of 0.023 nM and a Ki [3] of 4.1 nM.

Work on `CN1C2CC1CN(c1ccc(Cl)nc1)C2` yielded a Ratio Ki [1] of 46.5, a Ki [2] of 0.43 nM and a Ki [3] of 20 nM.
